Results reported in ChEMBL document CHEMBL1147403, “MexAB-OprM specific efflux pump inhibitors in Pseudomonas aeruginosa. Part 3: Optimization of potency in the pyridopyrimidine series through the application of a pharmacophore model” (2004).

System: Pseudomonas aeruginosa
Assay: Intrinsic antibacterial activity against Pseudomonas aeruginosa
Assay type: functional
In short: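 Tested alone for antibacterial activity against P. aeruginosa PAM1723, a strain that overexpresses the MexAB-OprM pump and has MexCD-OprJ and MexEF-OprN genetically disrupted; MIC in µg/mL.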

SMILES	MIC [µg/mL]
CC(C)c1csc(CCc2ccn3c(=O)c(/C=C/C(=O)O)c(N4CCCC(N(C)C)C4)nc3c2)n1 (centres undefined)	> 320
CC(C)c1csc(CCc2ccn3c(=O)c(/C=C/C(=O)O)c(N4CCCC(O)C4)nc3c2)n1 (centres undefined)	> 320
CC(C)c1csc(CCc2ccn3c(=O)c(-c4nnn[nH]4)cnc3c2)n1	> 320
CC(C)c1csc(CCc2ccn3c(=O)c(/C=C/C(=O)O)c(N4CC[C@@H](N(C)C)C4)nc3c2)n1	> 320
CCCNc1nc2cc(CCc3nc(C(C)C)cs3)ccn2c(=O)c1/C=C/C(=O)O	> 320
CC(C)c1csc(CCc2ccn3c(=O)c(/C=C/C(=O)O)c(N4CCC(O)C4)nc3c2)n1 (centres undefined)	> 320
CC(C)c1csc(CCc2ccn3c(=O)c(/C=C/C(=O)O)c(N4CCC(O)CC4)nc3c2)n1	> 320
CC(C)c1csc(CCc2ccn3c(=O)c(/C=C/C(=O)O)c(N4CCCC(OC(N)=O)C4)nc3c2)n1 (centres undefined)	> 320
CC(C)c1csc(CCc2ccn3c(=O)c(/C=C/C(=O)O)c(N[C@H](CO)[C@@H](O)c4ccccc4)nc3c2)n1 (single isomer, unassigned)	> 320
CC(C)c1csc(CCc2ccn3c(=O)c(/C=C/C(=O)O)c(NCC4CCCCC4)nc3c2)n1	> 320
CC(C)c1csc(CCc2ccn3c(=O)c(C#CC(=O)O)c(N4CCOCC4)nc3c2)n1	> 320
CC(C)c1csc(CCc2ccn3c(=O)c(CCC(=O)O)c(N4CCCC(O)C4)nc3c2)n1 (centres undefined)	> 320
CCC(CC)Nc1nc2cc(CCc3nc(C(C)C)cs3)ccn2c(=O)c1/C=C/C(=O)O	> 320
CC(C)Nc1nc2cc(CCc3nc(C(C)C)cs3)ccn2c(=O)c1/C=C/C(=O)O	> 320
CC(C)c1csc(CCc2ccn3c(=O)c(/C=C/C(=O)O)c(NCc4ccccn4)nc3c2)n1	> 320

System: Pseudomonas aeruginosa
Assay: Minimum inhibitory concentration Pseudomonas aeruginosa in presence of LVFX substrate, (100% growth inhibition)
Assay type: functional
In short: (§1)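 Potentiation of levofloxacin (LVFX), a MexAB-OprM substrate, against P. aeruginosa PAM1723 (MexAB-OprM overexpressed; MexCD-OprJ and MexEF-OprN genetically disrupted). Value is the inhibitor concentration (µg/mL) giving 4-fold (MPC4) or 8-fold (MPC8) potentiation.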

SMILES	MPC4 [µg/mL]
CC(C)c1csc(CCc2ccn3c(=O)c(/C=C/C(=O)O)c(N4CCCC(N(C)C)C4)nc3c2)n1 (centres undefined)	8
CC(C)c1csc(CCc2ccn3c(=O)c(/C=C/C(=O)O)c(N4CCCC(O)C4)nc3c2)n1 (centres undefined)	0.5
CC(C)c1csc(CCc2ccn3c(=O)c(-c4nnn[nH]4)cnc3c2)n1	>16
CC(C)c1csc(CCc2ccn3c(=O)c(/C=C/C(=O)O)c(N4CC[C@@H](N(C)C)C4)nc3c2)n1	8
CCCNc1nc2cc(CCc3nc(C(C)C)cs3)ccn2c(=O)c1/C=C/C(=O)O	8
CC(C)c1csc(CCc2ccn3c(=O)c(/C=C/C(=O)O)c(N4CCC(O)C4)nc3c2)n1 (centres undefined)	4
CC(C)c1csc(CCc2ccn3c(=O)c(/C=C/C(=O)O)c(N4CCC(O)CC4)nc3c2)n1	1
CC(C)c1csc(CCc2ccn3c(=O)c(/C=C/C(=O)O)c(N4CCCC(OC(N)=O)C4)nc3c2)n1 (centres undefined)	1
CC(C)c1csc(CCc2ccn3c(=O)c(/C=C/C(=O)O)c(N[C@H](CO)[C@@H](O)c4ccccc4)nc3c2)n1 (single isomer, unassigned)	8
CC(C)c1csc(CCc2ccn3c(=O)c(/C=C/C(=O)O)c(NCC4CCCCC4)nc3c2)n1	8
CC(C)c1csc(CCc2ccn3c(=O)c(C#CC(=O)O)c(N4CCOCC4)nc3c2)n1	2
CC(C)c1csc(CCc2ccn3c(=O)c(CCC(=O)O)c(N4CCCC(O)C4)nc3c2)n1 (centres undefined)	32
CCC(CC)Nc1nc2cc(CCc3nc(C(C)C)cs3)ccn2c(=O)c1/C=C/C(=O)O	32
CC(C)Nc1nc2cc(CCc3nc(C(C)C)cs3)ccn2c(=O)c1/C=C/C(=O)O	8
CC(C)c1csc(CCc2ccn3c(=O)c(/C=C/C(=O)O)c(NCc4ccccn4)nc3c2)n1	16

System: Pseudomonas aeruginosa
Assay: Minimum inhibitory concentration against Pseudomonas aeruginosa in presence of LVFX substrate, (100% growth inhibition)
Assay type: functional
In short: as §1

SMILES	MPC8 [µg/mL]
CC(C)c1csc(CCc2ccn3c(=O)c(/C=C/C(=O)O)c(N4CCCC(N(C)C)C4)nc3c2)n1 (centres undefined)	128
CC(C)c1csc(CCc2ccn3c(=O)c(/C=C/C(=O)O)c(N4CCCC(O)C4)nc3c2)n1 (centres undefined)	8
CC(C)c1csc(CCc2ccn3c(=O)c(-c4nnn[nH]4)cnc3c2)n1	>16
CC(C)c1csc(CCc2ccn3c(=O)c(/C=C/C(=O)O)c(N4CC[C@@H](N(C)C)C4)nc3c2)n1	128
CCCNc1nc2cc(CCc3nc(C(C)C)cs3)ccn2c(=O)c1/C=C/C(=O)O	>32
CC(C)c1csc(CCc2ccn3c(=O)c(/C=C/C(=O)O)c(N4CCC(O)C4)nc3c2)n1 (centres undefined)	32
CC(C)c1csc(CCc2ccn3c(=O)c(/C=C/C(=O)O)c(N4CCC(O)CC4)nc3c2)n1	8
CC(C)c1csc(CCc2ccn3c(=O)c(/C=C/C(=O)O)c(N4CCCC(OC(N)=O)C4)nc3c2)n1 (centres undefined)	8
CC(C)c1csc(CCc2ccn3c(=O)c(/C=C/C(=O)O)c(N[C@H](CO)[C@@H](O)c4ccccc4)nc3c2)n1 (single isomer, unassigned)	64
CC(C)c1csc(CCc2ccn3c(=O)c(/C=C/C(=O)O)c(NCC4CCCCC4)nc3c2)n1	>64
CC(C)c1csc(CCc2ccn3c(=O)c(C#CC(=O)O)c(N4CCOCC4)nc3c2)n1	16
CC(C)c1csc(CCc2ccn3c(=O)c(CCC(=O)O)c(N4CCCC(O)C4)nc3c2)n1 (centres undefined)	>128
CCC(CC)Nc1nc2cc(CCc3nc(C(C)C)cs3)ccn2c(=O)c1/C=C/C(=O)O	>128
CC(C)Nc1nc2cc(CCc3nc(C(C)C)cs3)ccn2c(=O)c1/C=C/C(=O)O	64
CC(C)c1csc(CCc2ccn3c(=O)c(/C=C/C(=O)O)c(NCc4ccccn4)nc3c2)n1	128

System: Pseudomonas aeruginosa
Assay: Minimum inhibitory concentration against Pseudomonas aeruginosa in presence of aztreonam substrate and with 0.125% human serum albumin, (100% growth inhibition)
Assay type: functional
In short: (§2)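 Potentiation of aztreonam, a MexAB-OprM substrate, against P. aeruginosa PAM1723 (MexAB-OprM overexpressed; MexCD-OprJ and MexEF-OprN genetically disrupted). Run without HSA and with 0.125% human serum albumin. Value is the inhibitor concentration (µg/mL) giving 8-fold potentiation (MPC8).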

SMILES	MPC8 [µg/mL]
CC(C)c1csc(CCc2ccn3c(=O)c(/C=C/C(=O)O)c(N4CCCC(N(C)C)C4)nc3c2)n1 (centres undefined)	128
CC(C)c1csc(CCc2ccn3c(=O)c(/C=C/C(=O)O)c(N4CCCC(O)C4)nc3c2)n1 (centres undefined)	16
CC(C)c1csc(CCc2ccn3c(=O)c(-c4nnn[nH]4)cnc3c2)n1	16
CC(C)c1csc(CCc2ccn3c(=O)c(/C=C/C(=O)O)c(N4CC[C@@H](N(C)C)C4)nc3c2)n1	64
CCCNc1nc2cc(CCc3nc(C(C)C)cs3)ccn2c(=O)c1/C=C/C(=O)O	32
CC(C)c1csc(CCc2ccn3c(=O)c(/C=C/C(=O)O)c(N4CCC(O)C4)nc3c2)n1 (centres undefined)	32
CC(C)c1csc(CCc2ccn3c(=O)c(/C=C/C(=O)O)c(N4CCC(O)CC4)nc3c2)n1	16
CC(C)c1csc(CCc2ccn3c(=O)c(/C=C/C(=O)O)c(N4CCCC(OC(N)=O)C4)nc3c2)n1 (centres undefined)	16
CC(C)c1csc(CCc2ccn3c(=O)c(/C=C/C(=O)O)c(N[C@H](CO)[C@@H](O)c4ccccc4)nc3c2)n1 (single isomer, unassigned)	64
CC(C)c1csc(CCc2ccn3c(=O)c(/C=C/C(=O)O)c(NCC4CCCCC4)nc3c2)n1	>64
CC(C)c1csc(CCc2ccn3c(=O)c(C#CC(=O)O)c(N4CCOCC4)nc3c2)n1	16
CCC(CC)Nc1nc2cc(CCc3nc(C(C)C)cs3)ccn2c(=O)c1/C=C/C(=O)O	128
CC(C)Nc1nc2cc(CCc3nc(C(C)C)cs3)ccn2c(=O)c1/C=C/C(=O)O	64
CC(C)c1csc(CCc2ccn3c(=O)c(/C=C/C(=O)O)c(NCc4ccccn4)nc3c2)n1	32

System: Pseudomonas aeruginosa
Assay: Minimum inhibitory concentration against Pseudomonas aeruginosa in presence of aztreonam substrate and with out human serum albumin, (100% growth inhibition)
Assay type: functional
In short: as §2

SMILES	MPC8 [µg/mL]
CC(C)c1csc(CCc2ccn3c(=O)c(/C=C/C(=O)O)c(N4CCCC(N(C)C)C4)nc3c2)n1 (centres undefined)	>128
CC(C)c1csc(CCc2ccn3c(=O)c(/C=C/C(=O)O)c(N4CCCC(O)C4)nc3c2)n1 (centres undefined)	8
CC(C)c1csc(CCc2ccn3c(=O)c(-c4nnn[nH]4)cnc3c2)n1	16
CC(C)c1csc(CCc2ccn3c(=O)c(/C=C/C(=O)O)c(N4CC[C@@H](N(C)C)C4)nc3c2)n1	128
CCCNc1nc2cc(CCc3nc(C(C)C)cs3)ccn2c(=O)c1/C=C/C(=O)O	>32
CC(C)c1csc(CCc2ccn3c(=O)c(/C=C/C(=O)O)c(N4CCC(O)C4)nc3c2)n1 (centres undefined)	32
CC(C)c1csc(CCc2ccn3c(=O)c(/C=C/C(=O)O)c(N4CCC(O)CC4)nc3c2)n1	16
CC(C)c1csc(CCc2ccn3c(=O)c(/C=C/C(=O)O)c(N4CCCC(OC(N)=O)C4)nc3c2)n1 (centres undefined)	32
CC(C)c1csc(CCc2ccn3c(=O)c(/C=C/C(=O)O)c(N[C@H](CO)[C@@H](O)c4ccccc4)nc3c2)n1 (single isomer, unassigned)	64
CC(C)c1csc(CCc2ccn3c(=O)c(/C=C/C(=O)O)c(NCC4CCCCC4)nc3c2)n1	>64
CC(C)c1csc(CCc2ccn3c(=O)c(C#CC(=O)O)c(N4CCOCC4)nc3c2)n1	8
CC(C)c1csc(CCc2ccn3c(=O)c(CCC(=O)O)c(N4CCCC(O)C4)nc3c2)n1 (centres undefined)	>128
CCC(CC)Nc1nc2cc(CCc3nc(C(C)C)cs3)ccn2c(=O)c1/C=C/C(=O)O	128
CC(C)Nc1nc2cc(CCc3nc(C(C)C)cs3)ccn2c(=O)c1/C=C/C(=O)O	64
CC(C)c1csc(CCc2ccn3c(=O)c(/C=C/C(=O)O)c(NCc4ccccn4)nc3c2)n1	32

Species: Rattus norvegicus
Assay: Serum protein binding of compound was evaluated using rat serum
Assay type: functional

SMILES	Binding [%]
CC(C)c1csc(CCc2ccn3c(=O)c(/C=C/C(=O)O)c(N4CCCC(O)C4)nc3c2)n1 (centres undefined)	82.1
CC(C)c1csc(CCc2ccn3c(=O)c(-c4nnn[nH]4)cnc3c2)n1	81.5
CC(C)c1csc(CCc2ccn3c(=O)c(/C=C/C(=O)O)c(N4CC[C@@H](N(C)C)C4)nc3c2)n1	69.3
CC(C)c1csc(CCc2ccn3c(=O)c(/C=C/C(=O)O)c(N4CCCC(OC(N)=O)C4)nc3c2)n1 (centres undefined)	91.2
CC(C)Nc1nc2cc(CCc3nc(C(C)C)cs3)ccn2c(=O)c1/C=C/C(=O)O	82.1
